Data taken from the EternaBench riboswitch data.

Columns and labels:
MS2 coat protein [1] = test: apparent Kd, MS2 coat protein; higher = weaker binding; RNA-MaP array
Procedure, shortened: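 Sequenced DNA templates on an Illumina sequencing chip were transcribed into the designed RNAs. These were incubated at room temperature in Tris-HCl pH 7.5 buffer containing KCl, MgCl2, BSA, DTT, tRNA and Tween20 with fluorescently labeled MS2 coat protein at 1.5 nM to 3 μM, with or without input ligand. Apparent Kd is the median of binding-curve fits per cluster, and designs with fewer than 10 clusters measured were excluded.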

MS2 coat protein [2] = test: apparent Kd, MS2 coat protein; higher = weaker binding; RNA-MaP array; FMN 200 µM where present; details: designed as: OFF switch for flavin mononucleotide
Procedure, shortened: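 Designs were transcribed by stalled E. coli RNA polymerase on Illumina sequencing-chip clusters. They were titrated with SNAP-549-labelled MS2 coat protein from 0.7 or 1.5 nM, doubling to 3 µM, without and then with constant ligand. Buffer: 100 mM Tris-HCl pH 7.5, 80 mM KCl, 4 mM MgCl2, BSA, DTT, yeast tRNA, Tween-20. Green signal was normalised to red-channel RNA signal and control-cluster median Fmax. Apparent Kd is the median of filtered per-cluster binding-curve fits.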

[3] = designed as: ON switch for flavin mononucleotide, no ligand
[4] = ligand present: flavin mononucleotide, designed as: ON switch for flavin mononucleotide
[5] = designed as: OFF switch for flavin mononucleotide, no ligand
[6] = ligand present: flavin mononucleotide, designed as: OFF switch for flavin mononucleotide
[7] = designed as: OFF switch for theophylline, no ligand
[8] = ligand present: theophylline, designed as: OFF switch for theophylline
[9] = designed as: ON switch for theophylline, no ligand
[10] = ligand present: theophylline, designed as: ON switch for theophylline
[11] = ligand present: flavin mononucleotide

## AGUACAAUAUUAGGAUAUUGACAAAACAUGAGGAUCACCCAUGUAAGGCAAGUGCAAGGGAGAGUCAAGAAGGAAAACUGAGUU
MS2 coat protein [1]; [3]
  apparent Kd: 38.4 nM
MS2 coat protein [1]; [4]
  apparent Kd: 30 nM

## AAACAAGUAGGAUAUACAUGAGGAUCACCCAUGUAUUGUGAGGAUAGUACUGUACCAUGUAGAAGGACUCCGGA
MS2 coat protein [1]; [5]
  apparent Kd: 10.7 nM
MS2 coat protein [1]; [6]
  apparent Kd: 9.12 nM

## CGCAAGAUCUUAGGAUAUCUGUGAGCCAAGACUAGAGAAGGAAGGAGGCUGUGCAACAUGAGGAUCACCCAUGUAUCCCGUGCA
MS2 coat protein [1]; [5]
  apparent Kd: 39.7 nM
MS2 coat protein [1]; [6]
  apparent Kd: 35.4 nM

## CUGCGCUCGAAGAAGGGCUGCCACAUGAGGAUCACCCAUGUCACUGACACCGAAGUUAGAAAGUAGCAGGAUAUUCAGGGUCCU
MS2 coat protein [1]; [3]
  apparent Kd: 49.2 nM
MS2 coat protein [1]; [4]
  apparent Kd: 32.4 nM

## CUGACGAGCUUUUUGUCAGGUUGUGUAGAUACCAGUUCUCUGGUGAACCCUUGGCAGCUAACAACAUGAGGAUCACCCAUGUGAU
MS2 coat protein [1]; [7]
  apparent Kd: 83.7 nM
MS2 coat protein [1]; [8]
  apparent Kd: 326 nM

## ACCCUCUAUGAGAAGGAGAGCUUCGCUAGUUAUCUAGGAUAUCACGGAGGACCACUGACACUCCGACAUGAGGAUCACCCAUGU
MS2 coat protein [1]; [3]
  apparent Kd: 16.5 nM
MS2 coat protein [1]; [4]
  apparent Kd: 13.9 nM

## CGAGCAAGAGGAUAUACGAAGACGGUAUGAGUCAACCUCAAACAUGAGGAUCACCCAUGUAGAAGGCUUCUCAU
MS2 coat protein [1]; [5]
  apparent Kd: 7.46 nM
MS2 coat protein [1]; [6]
  apparent Kd: 9.74 nM

## GACUACCAGUAAGGAUAUGCUCUUAUAAAAGGAGCAGAAGGUACCUGUGACGCCUACGGGCGACAUGAGGAUCACCCAUGUUCU
MS2 coat protein [1]; [3]
  apparent Kd: 692 nM
MS2 coat protein [1]; [4]
  apparent Kd: 386 nM

## GCAAUACAUGAGGAUCACCCAUGUUUUAGAUACGAAGGAUAUGUGUAAGCGUACUAAUGUACAGAAGGUCGGAUUU
MS2 coat protein [1]; [3]
  apparent Kd: 13.1 nM
MS2 coat protein [1]; [4]
  apparent Kd: 9.26 nM

## GGAAUGUCGUAGGAUAUAUGAUCUGUAAGGUAGAUAGAAGGACGAACAUGAGGAUCACCCAUGUGGAGGAUGUU
MS2 coat protein [1]; [5]
  apparent Kd: 15.5 nM
MS2 coat protein [1]; [6]
  apparent Kd: 27.5 nM

## UAUGUAUAGAAGGAUAUCUAAUUACGCCCGAUAAGAGAAGGUCUGACAUGAGGAUCACCCAUGUUAUGGGAGGC
MS2 coat protein [1]; [5]
  apparent Kd: 18.1 nM
MS2 coat protein [1]; [6]
  apparent Kd: 23.3 nM

## AUCAAGUCAGGAUAUGAACUAAAGAUGGAAAACGUAGCAAAACAGAAGGGACAUGAGGAUCACCCAUGUGGAAG
MS2 coat protein [1]; [5]
  apparent Kd: 19.9 nM
MS2 coat protein [1]; [6]
  apparent Kd: 17 nM

## UAAGCACAUGAGGAUCACCCAUGUAAGGAUAUCCGAUCAUGCAAUCCGGAGAUCACAAGGAGAAGGUACAUGCA
MS2 coat protein [1]; [5]
  apparent Kd: 29.6 nM
MS2 coat protein [1]; [6]
  apparent Kd: 33.3 nM

## GCCCGUUAUUAGAAGGGUAUUCGGAUAUGCAUUCCUUACAUGAGGAUCACCCAUGUACCGCGAGUACAGGAUAUAAAACCGCCA
MS2 coat protein [1]; [5]
  apparent Kd: 75.2 nM
MS2 coat protein [1]; [6]
  apparent Kd: 69.7 nM

## UUUGUAUAGCAGAAGGCGUUAUUAGGAUGGCUACGAGGAUAUGCGGUACUCUAUUAGUACAUGAGGAUCACCCAUGUGUGGGCC
MS2 coat protein [1]; [3]
  apparent Kd: 214 nM
MS2 coat protein [1]; [4]
  apparent Kd: 145 nM

## AGUGCUACGUGUAAUCAAAGAGAACCAGAUACCAGAUUAGCAUACAUCCCUUGGCAGCUGCAUACAUGAGGAUCACCCAUGUCAG
MS2 coat protein [1]; [7]
  apparent Kd: 37.2 nM
MS2 coat protein [1]; [8]
  apparent Kd: 39.1 nM

## UCCCAGCAAGGAUAUACAUGAAAAGGUAAAGAAGAAAAGAAACAUGAGGAUCACCCAUGUAGAAGGUGCAAGAG
MS2 coat protein [1]; [5]
  apparent Kd: 15.5 nM
MS2 coat protein [1]; [6]
  apparent Kd: 18.4 nM

## CUUCUGAAAGCAAUGGGAUCUGUUAUUGAUACCAGCAUCUGAUUUUGCCCUUGGCAGCAAGAAACAUGAGGAUCACCCAUGUGGC
MS2 coat protein [1]; [7]
  apparent Kd: 19.5 nM
MS2 coat protein [1]; [8]
  apparent Kd: 61.2 nM

## UUCUCAUCGUACAUGAGGAUCACCCAUGUCUCCCAUUUACCCUAGGAUAUGAAAGACCUUUACUCUCAGAAGGAGGAUGAUGCA
MS2 coat protein [1]; [3]
  apparent Kd: 63.2 nM
MS2 coat protein [1]; [4]
  apparent Kd: 51.9 nM

## CAUACGCCGCAGAAGGAAGGACAGACAUGAGGAUCACCCAUGUACACCGGUUUAUUGGGUGCACCUUAGGAUAUGCAAAAGAAC
MS2 coat protein [1]; [3]
  apparent Kd: 268 nM
MS2 coat protein [1]; [4]
  apparent Kd: 132 nM

## GCUAUGAACGUAGGAUAUGAAGCCUGGCUUGGUUCAGAAGGACGUGAGUAAGUGAGGUCCUGACAUGAGGAUCACCCAUGUACA
MS2 coat protein [1]; [5]
  apparent Kd: 23.9 nM
MS2 coat protein [1]; [6]
  apparent Kd: 31.7 nM

## UUGUACGAAACUGAUACCAGCCAGCAAUGCCACCAAGAGCACAUGAGGAUCACCCAUGUUGGCCCUUGGCAGCAGGACAAUAAGC
MS2 coat protein [1]; [7]
  apparent Kd: 8.63 nM
MS2 coat protein [1]; [8]
  apparent Kd: 9.47 nM

## GCUCUGUCAGGAUAUAGGACGGCAACAGGCAAACUAAGCAACUAGAAGGGACAUGAGGAUCACCCAUGUAGCGC
MS2 coat protein [1]; [5]
  apparent Kd: 9.33 nM
MS2 coat protein [1]; [6]
  apparent Kd: 9.2 nM

## GCACAACAUGAGGAUCACCCAUGUCGAGAUACCAGAACAUAUAUAUUCCCUUGGCAGCUCACACCUUUAAUGUAAAAUUCUUUGG
MS2 coat protein [1]; [9]
  apparent Kd: 12.7 nM
MS2 coat protein [1]; [10]
  apparent Kd: 14.5 nM

## AGGUCGAAACUAGGAUAUCUUCACUAUGUCAGAAGAGAAGGAGUAGAGCAUGACAGUGAUAGUACAUGAGGAUCACCCAUGUUA
MS2 coat protein [1]; [5]
  apparent Kd: 18.8 nM
MS2 coat protein [1]; [6]
  apparent Kd: 15.7 nM

## AGUGUAUACAAGAAGGAACAUGGACUAGGAUUGUUAGGAUAUUGCAUAAACAUGAGGAUCACCCAUGUGCGACACGCCCACAUC
MS2 coat protein [1]; [3]
  apparent Kd: 35.4 nM
MS2 coat protein [1]; [4]
  apparent Kd: 21.7 nM

## GUGGACAUGAGGAUCACCCAUGUAAGUCGGCGAGGACCGGUACGGCCGCCACUCGUGUUCUGUCUCAGCUCAAACGUAGCCGGAA
MS2 coat protein [1]; designed as: ON switch for tryptophan, no ligand
  apparent Kd: 36.3 nM
MS2 coat protein [1]; ligand present: tryptophan, designed as: ON switch for tryptophan
  apparent Kd: 17.9 nM

## GGGCCACCUCUAACAUGAGGAUCACCCAUGUUCGUCGGUUCCGAGGAUAUGUCUAGACGUAACGGACAGAAGGCGGUCCGGCUG
MS2 coat protein [1]; [5]
  apparent Kd: 26.2 nM
MS2 coat protein [1]; [6]
  apparent Kd: 81 nM

## GGAAAAUAUAGGGAUACCAGAUAUGGCGUUGACAUGAGGAUCACCCAUGUCUUAGCAGUGAUCCCUUGGCAGCCCACACCAUCCG
MS2 coat protein [1]; [9]
  apparent Kd: 71.6 nM
MS2 coat protein [1]; [10]
  apparent Kd: 34 nM

## AUUGUGUAAGGAUAUUAUAGAAGAGGUAGGCAACUUCUGAAUAAGAAGGUACAUGAGGAUCACCCAUGUUCAAU
MS2 coat protein [1]; [5]
  apparent Kd: 11.7 nM
MS2 coat protein [1]; [6]
  apparent Kd: 12.1 nM

## UAAUUAACGUAGAAGGAAUCCCAUCCGUUGCAAUUAGGAUAUACGUUCCCUCGAACAUGAGGAUCACCCAUGUGGCAACCAUAU
MS2 coat protein [1]; [5]
  apparent Kd: 14.7 nM
MS2 coat protein [1]; [6]
  apparent Kd: 13.8 nM

## AGCCUGGAAGCAGGAUAUGGGAUACAUGAGGAUCACCCAUGUAAGAUAAUAGGGCAACGAAGAAGCCAGAAGGGCUCGAGGUAA
MS2 coat protein [1]; [3]
  apparent Kd: 16.2 nM
MS2 coat protein [1]; [4]
  apparent Kd: 13.1 nM

## UACAUGAGGAUCACCCAUGUGUGUAGCUAUUACUGUUACAUCUAGGAUAUGUCGGGAACUCAACAACAGAAGGAGAUAGAAGGA
MS2 coat protein [1]; [3]
  apparent Kd: 48.8 nM
MS2 coat protein [1]; [4]
  apparent Kd: 33.8 nM

## AUCGCAGAUGUAAGGAUAUUAGUGUAGCAACGGUCAAAGAAGGAACAUGAGGAUCACCCAUGUGGUAGAUAAAU
MS2 coat protein [1]; [5]
  apparent Kd: 19 nM
MS2 coat protein [1]; [6]
  apparent Kd: 15.2 nM

## UGAUCGAGAGAUCUUAGAUUCUGGUAGGAUAUACAUUAUAGAAGUUAUACAUGAGGAUCACCCAUGUAGAAGGACUAGAGUCUA
MS2 coat protein [2]; no ligand
  apparent Kd: 5.73 nM
MS2 coat protein [2]; [11]
  apparent Kd: 7.54 nM

## GCAUUUUAUGCAGGAUAUUGUCUUUGGAUUAAACAAGAAGGGCAUAACAUGAGGAUCACCCAUGUUUUAUAGGUAUAUAUGUUC
MS2 coat protein [2]; no ligand
  apparent Kd: 14.2 nM
MS2 coat protein [2]; [11]
  apparent Kd: 21.6 nM
